# MrgX1 allo act: positive allosteric modulators of MrgX1, primary screen, HEK293 cells, Fluo-4 calcium flux; FDSS; hits give high values; B-score at 10 µM; hit rate 0.63% among 310,000;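 active = plate-corrected calcium response at least 3 library SD above typical, normal starting fluorescence, not activating the receptor alone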;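 note: compound read alongside a low EC10 to EC30 dose of BAM8-22 agonist; peak minus trough fluorescence over baseline measured at the second addition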
# Target sequence (Q96LB2 whole entry, looked up): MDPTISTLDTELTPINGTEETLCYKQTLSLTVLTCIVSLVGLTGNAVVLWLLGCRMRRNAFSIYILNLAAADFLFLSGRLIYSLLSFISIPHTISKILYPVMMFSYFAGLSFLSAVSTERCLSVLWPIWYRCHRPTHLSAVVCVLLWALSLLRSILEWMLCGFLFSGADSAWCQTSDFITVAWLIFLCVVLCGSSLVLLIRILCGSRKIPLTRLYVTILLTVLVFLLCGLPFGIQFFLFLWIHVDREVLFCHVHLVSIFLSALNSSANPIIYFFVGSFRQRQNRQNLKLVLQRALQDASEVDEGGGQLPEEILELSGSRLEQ
# MrgX1 antagonist: antagonists of human MrgX1 receptor, primary screen, HEK293 cells, Fluo-4 calcium flux; AID 588676, 2011; BAM8-22 antagonism; hits give low values; hit rate 1.3% among 310,000; Mas-related G-protein coupled receptor member X1 (Homo sapiens), Q96LB2; B-score at 10 µM;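 active = calcium-response B-score plate-corrected more than 3 library SD below zero, starting fluorescence within 5 deviations, no agonist response on first addition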;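 note: peak minus trough fluorescence over baseline after final BAM8-22 challenge near maximal dose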
# RGS4 block: RGS4 inhibitors, primary screen, cell-based, HEK293 M3R inducible RGS4, calcium flux; hit rate 0.45% among 310,000; Fluo-4 calcium flux; hits give high values; triggered by carbachol at its EC20; AID 463165, 2010; B-score at 10 µM; Regulator of G-protein signaling 4 (Homo sapiens), P49798;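 active = B-score, a plate-corrected calcium signal, over three deviations above library mean, with baseline fluorescence within five deviations of library mean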;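 note: RGS4 expression induced by doxycycline in cells with stable M3 receptor; B-score is computed from the integrated fluorescence ratio over baseline after carbachol; higher B-score means a larger calcium signal and so more RGS4 inhibition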
# Target sequence (P49798 whole entry, looked up): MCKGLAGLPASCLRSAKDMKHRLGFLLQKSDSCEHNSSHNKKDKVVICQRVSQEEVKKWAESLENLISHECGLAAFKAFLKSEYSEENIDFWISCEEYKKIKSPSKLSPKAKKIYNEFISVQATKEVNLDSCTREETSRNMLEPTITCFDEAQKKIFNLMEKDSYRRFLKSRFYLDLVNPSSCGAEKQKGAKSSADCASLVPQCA
# MrgX1 agonist: agonists of human MrgX1 receptor, primary screen, HEK293 cells, Fluo-4 calcium flux; Fluo-4 calcium fluorescence, agonist mode; hits give high values; AID 588627, 2011; hit rate 0.44% among 310,000; B-score at 10 µM; Mas-related G-protein coupled receptor member X1 (Homo sapiens), Q96LB2;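 active = calcium response B-score plate-corrected fluorescence ratio at least 3 library SD, with starting fluorescence B-score inside 5 SD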
#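 Material: MrgX1-expressing HEK293 cells; input: 15,000 cells per well; doses: test compound given as first of three sequential additions; schedule: overnight plating before 1 h dye loading; technique: Fluo-4 NW calcium-flux fluorescence, kinetic read; evaluation: baseline-normalised fluorescence change ratio, B-scored; control set: plate-wise positive and negative controls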
# RGS4 act: RGS4 potentiators or activators, primary screen, cell-based, HEK293 M3R inducible RGS4, calcium flux | carbachol calcium flux Fluo4; hits give low values | B-score at 10 µM | hit rate 0.92% among 310,000 | AID 463111, 2010;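 active = B-score of the integrated calcium signal more than 4 SD below the library mean, with starting fluorescence not abnormally high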;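 note: negative B-score means reduced calcium response which marks RGS4 activation or potentiation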
#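 test system = HEK293 cells with stable M3R and inducible RGS4 | schedule = recording 10 s baseline at 1 Hz, 100 s post-agonist | technique = Fluo4-AM (2 µM) calcium-flux fluorescence, kinetic read | measure = Agonist-evoked peak-minus-minimum fluorescence over baseline, integrated ratio, B score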
# MrgX1 ant reconf: MrgX1 receptor antagonists, duplicate retest, confirmation, HEK293 cells, Fluo-4 calcium flux; shares compounds with MrgX1 antagonist; AID 602420, 2012; remaining BAM8-22 calcium response % of control (hits give low values), % at 10 µM; hit rate 19% among 2,300; BAM8-22 calcium flux; hits give low values;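 active = remaining agonist calcium response no higher than 100% minus 3 SD of agonist-only control wells, with starting fluorescence near control levels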;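 note: agonist BAM8-22 given at a near maximal EC90 to ECmax level; peak minus minimum fluorescence divided by baseline after agonist addition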
# HEK293 Ca flux: nonspecific calcium signal in parental HEK293, confirmation, counter-screen for MrgX1 antagonist project, parental HEK293 cells, Fluo-4 calcium flux | Fluo-4 calcium fluorescence, FDSS | hit rate 2% among 4,000 | shares compounds with MrgX1 antagonist | fluorescence ratio F(max-min)/F0 at 10 µM;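 active = duplicate-averaged calcium fluorescence ratio at least three times the standard deviation of buffer wells, a nonspecific response in parental cells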
# HEK293 Ca counter: calcium response in parental HEK293 cells, primary screen, counter-screen for MrgX1 allosteric activator project, cell-based, Fluo-4 calcium flux, duplicate; Fluo-4 fluorescence ratio; hits give high values; AID 624114, 2012; hit rate 0.4% among 4,000; shares compounds with MrgX1 antagonist; fluorescence ratio F(max-min)/F0 at 10 µM;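 active = calcium fluorescence ratio, averaged over duplicates, at least 3 SD of the buffer-well ratio, meaning a nonspecific response in receptor-free cells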;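 note: untransfected parental HEK293 lacking MrgX1 used as counterscreen for MrgX1 allosteric activators; fluorescence change taken during the second addition on a kinetic imager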
# HEK293 Ca cntr2: calcium response in parental HEK293 cells, primary screen, counter-screen for MrgX1 agonist project, cell-based, Fluo-4 calcium flux, duplicate, agonist mode; shares compounds with MrgX1 antagonist; Fluo-4 calcium fluorescence (FDSS); hits give high values; fluorescence ratio F(max-min)/F0 at 10 µM; hit rate 8.7% among 4,000;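 active = calcium fluorescence ratio at least three times the spread of buffer wells, meaning a non-specific response in parental cells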
# A number is an active result; - = inactive; . = no result shown. An excerpt weighted towards active compounds, which were near 3.5% of everything screened.
SMILES,MrgX1 allo act,MrgX1 antagonist,RGS4 block,MrgX1 agonist,RGS4 act,MrgX1 ant reconf,HEK293 Ca flux,HEK293 Ca counter,HEK293 Ca cntr2
CC(C)Oc1ccc(C(=O)Nc2nnc(SCC(=O)N3CCOCC3)s2)cc1,-,-4.9,-,-,-,-,-,-,-
CCOC(=O)c1sc(=NC(=O)c2ccccc2)n(C)c1C,-,-,-,-,-,.,.,.,.
O=C(Nc1cccc2c1CCCC2)c1ccncc1,-,-8.46,-,-,-,-,-,-,-
CCC(=O)Nc1nonc1-c1nc2ccccc2n1Cc1ccccc1,-,-,-,-,-,.,.,.,.
Cc1ccc2c(c1)N(C(=O)CCC(=O)NCCCN1CCN(C)CC1)CCO2,-,-8.7,-,-,-,-,-,-,-
COc1ccc2c(c1)OC[C@H]1[C@H]2N2C(=O)c3cc(Br)ccc3NC(=O)[C@@]2(C)[C@H]1c1ccccc1,-,-7.57,.,-,.,78.7%,-,-,-
S=C(Nc1ccccc1)Nc1cccc(Br)c1,-,-5.4,-,-,-,63%,-,-,-
O=C(O)C[C@H]1c2cc(C(F)(F)F)ccc2S(=O)(=O)N1Cc1ccccc1,-,-,-,-,-,.,.,.,.
CC(C)c1ccc(NC(=O)COc2ccc(F)cc2C(=O)c2cnn(-c3ccccc3)c2)cc1,-,-5.32,-,-,-,-,-,-,-
CC(C)c1ccccc1NC(=O)C1CC(=O)N(C2CCCC2)C1 (centres undefined),-,-5.12,-,-,-,-,-,-,-
CCOC(=O)Cc1csc(SC(C)C(=O)NC2CCCCC2C)n1 (centres undefined),-,-5.33,-,-,-,85.2%,-,-,-
Cc1sc2nc(SCC(=O)N3CCOCC3)[nH]c(=O)c2c1-c1ccccc1,-,-5.1,-,-,-,-,-,-,-
CCOc1ccc(NC(=O)CCNC(=O)C2CCN(S(=O)(=O)c3ccccc3)CC2)cc1,-,-,-,-,-,.,.,.,.
CCc1ccc(C(=O)C(C)OC(=O)C2COc3ccccc3O2)cc1 (centres undefined),-,-,-,-,-,.,.,.,.
COCCN1C(=O)N[C@@H](c2cccc(C(F)(F)F)c2)[C@H](C(=O)OC)[C@H]1C,-,-,-,-,-,.,.,.,.
CC(C)Oc1ccc(C(=O)Nc2cccc3cccnc23)cc1,-,-,-,-,-,.,.,.,.
Cc1ccc(CNC(=O)N[C@@H](Cc2ccccc2)C(=O)O)cc1,-,-7.2,-,-,-,-,-,-,-
COc1ccc(CN2CN=C(Nc3nc4ccccc4s3)NC2)cc1,-,-7.47,-,-,-,57.0%,-,-,-
O=C(NCc1csc(-c2cccs2)n1)C1CCCCC1,-,-,-,-,-,.,.,.,.
c1ccn2c(Cc3nnc4ccccn34)nnc2c1,-,-5.5,-,-,-,-,-,-,-
O=C(Cn1ncc2c([nH]c3ccccc32)c1=O)Nc1ccc(CN2CCCCC2)cc1,-,-,-,-,-,.,.,.,.
COc1cccc(OC)c1OCCCOc1c(OC)cccc1OC,-,-,-,-,-,.,.,.,.
O=C1CCc2cc(S(=O)(=O)N3CCN(c4ccccc4F)CC3)ccc2N1,-,-4.99,-,-,-,-,-,-,-
Cc1ccc(-n2c(-c3ccncc3)nnc2-c2cccs2)cc1,-,-5.7,-,-,-,-,-,-,-
CCn1cnc2cc(NCc3ccc(C)cc3)ccc21,-,-4.59,-,-,-,-,-,-,-
SMILES,MrgX1 allo act,MrgX1 antagonist,RGS4 block,MrgX1 agonist,RGS4 act,MrgX1 ant reconf,HEK293 Ca flux,HEK293 Ca counter,HEK293 Ca cntr2
COc1cccc(CN(C(=O)c2ccco2)C2CCS(=O)(=O)C2)c1 (centres undefined),-,-4.8,-,-,-,-,-,-,-
CCN(CC)c1ccc(/C=C/C(=O)c2cccnc2)cc1,-,-,-,-,-,.,.,.,.
Clc1ccc(-c2cc(CN3CCOCC3)no2)cc1,-,-,-,-,-,.,.,.,.
CCOc1cccc(NC(=O)/C(C#N)=C\c2cn(CC(=O)O)c3ccccc23)c1,-,-,-,-,-,.,.,.,.
O=C(CSCC(=O)N1CCCCC1)Nc1nc(-c2cccs2)cs1,-,-,-,-,-,.,.,.,.
CC(=O)c1cccc(NC(=O)C2CC(=O)N(CCc3ccccc3)C2)c1 (centres undefined),-,-5.2,-,-,-,-,-,-,-
COc1ccc(N2C(=O)CSC2c2cccc(F)c2)cc1 (centres undefined),-,-,-,-,-,.,.,.,.
COc1ccc(OC)c(/C=N/NC(=O)c2c(C)nc3ccc(C)cn23)c1,-,-,-,-,-,.,.,.,.
COc1ccc2[nH]c3c(c2c1)CCN1C(=O)N([C@@H](C)C(=O)NCc2ccccc2)C(=O)[C@]31C,-,-8.64,-,-,-,-,-,-,-
CCOC(=O)c1sc(-c2ccc(C(F)(F)F)cc2)nc1O,-,-5.7,-,-,-,59%,-,-,-
Cc1nc(Nc2ccc(Cl)cc2Cl)sc1C(=O)Nc1ccccc1,-,-,-,-,-,.,.,.,.
CCOC(=O)C1CCCN(C(=O)CSCc2ccccc2)C1 (centres undefined),-,-8.86,-,-,-,-,-,-,-
CCCOc1ccc(C(=O)CCC(=O)OCC(=O)N(C)c2c(N)n(Cc3ccccc3)c(=O)[nH]c2=O)cc1,-,-,-,-,-,.,.,.,.
CC(C)(C)c1csc(NC(=O)c2ccc(Br)o2)n1,-,-,-,-,-,.,.,.,.
c1coc(CNc2c3c(nc4ccccc24)CCC3)c1,-,-5.49,-,-,-,-,-,-,-
COc1ccc(N2CC(C(=O)Nc3ccccc3N3CCCC3)CC2=O)c(OC)c1 (centres undefined),-,-5.78,-,-,-,-,-,-,-
O=C(NN1C(=O)NC2(CCCCC2)C1=O)c1ccc(-c2ccc([N+](=O)[O-])cc2)o1,-,-,-,-,-,.,.,.,.
CC1(C)OC2CC3C4CC(F)C5=CC(=O)C=CC5(C)C4(F)C(O)CC3(C)C2(C(=O)CO)O1 (centres undefined),-,-,-,-,-,.,.,.,.
CC[C@H](C)C(N)c1cn([C@@H](CC(N)=O)C(=O)N2CCNCC2)nn1 (some centres undefined),-,-,.,-,.,.,.,.,.
Cc1ccc(C(=O)NC2CC3CCC(C2)N3Cc2ccco2)cc1 (centres undefined),-,-7.8,-,-,-,-,-,-,-
